Measured values from ChEMBL document CHEMBL1152489, “Synthesis and biological evaluation of a novel series of 1,5-benzothiazepine derivatives as potential antimicrobial agents” (2009).
Active and inactive are the calls of the source. The rule behind the calls is not given here.

Assays:
Escherichia coli [1] = assay: Antibacterial activity against Escherichia coli ATCC 44752 at 30 ug/disk after 24 hrs by disk diffusion method; type: functional; conditions: ATCC 44752, 24 h, read-out: IZ
Method in brief: (§1)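 Disc diffusion: sterile 6 mm paper discs impregnated with compound dissolved in DMSO, placed on the surface of medium inoculated with the microorganism; DMSO-only discs served as controls. Plates were incubated at 37 °C for 24 h. Growth-inhibition zone diameter (mm) was read and averaged over three trials.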

Staphylococcus aureus [2] = assay: Antibacterial activity against Staphylococcus aureus ATCC 25923 at 30 ug/disk after 24 hrs by disk diffusion method; type: functional; conditions: ATCC 25923, 24 h, read-out: IZ; method in brief: as §1
[3] = test system: Staphylococcus epidermidis; assay: Antibacterial activity against Staphylococcus epidermidis ATCC 26069 at 30 ug/disk after 24 hrs by disk diffusion method; type: functional; conditions: ATCC 26069, 24 h, read-out: IZ; method in brief: as §1
Candida albicans [4] = assay: Antifungal activity against Candida albicans ATCC 10231 at 200 ug/disk after 24 hrs by disk diffusion method; type: functional; conditions: ATCC 10231, 24 h, read-out: IZ
Method in brief: (§2)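 Disk diffusion on media seeded with the organism. Sterile paper discs (6 mm) carried test compound dissolved in DMSO at 12.5, 50, 100 or 200 µg/disc. DMSO-only discs served as controls. Plates were incubated 24 h at 37 °C. The read-out is the growth-inhibition zone diameter in mm, averaged over three trials (±1 mm).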

Candida albicans [5] = assay: Antifungal activity against Candida albicans ATCC 10231 after 24 hrs by disk diffusion method; type: functional, organism-based; method in brief: as §2
[6] = test system: Staphylococcus epidermidis; assay: Antibacterial activity against Staphylococcus epidermidis ATCC 26069 at 50 ug/disk after 24 hrs by disk diffusion method; type: functional; conditions: for zone of inhibition at 50 µg/disc: ATCC 26069, 24 h, read-out: IZ; method in brief: as §2
Escherichia coli [7] = assay: Antibacterial activity against Escherichia coli ATCC 44752 at 200 ug/disk after 24 hrs by disk diffusion method; type: functional, organism-based; method in brief: as §2
Candida albicans [8] = assay: Antifungal activity against Candida albicans ATCC 10231 at 100 ug/disk after 24 hrs by disk diffusion method; type: functional; conditions: ATCC 10231, 24 h, read-out: IZ; method in brief: as §2
[9] = test system: Staphylococcus epidermidis; assay: Antibacterial activity against Staphylococcus epidermidis ATCC 26069 at 100 ug/disk after 24 hrs by disk diffusion method; type: functional; conditions: ATCC 26069, 24 h, read-out: IZ; method in brief: as §2
Candida albicans [10] = assay: Antifungal activity against Candida albicans ATCC 10231 at <12.5 ug/disk after 24 hrs by disk diffusion method; type: functional, organism-based; method in brief: as §2
Escherichia coli [11] = assay: Antibacterial activity against Escherichia coli ATCC 44752 at 50 ug/disk after 24 hrs by disk diffusion method; type: functional, organism-based; method in brief: as §2
[12] = test system: Staphylococcus epidermidis; assay: Antibacterial activity against Staphylococcus epidermidis ATCC 26069 at 200 ug/disk after 24 hrs by disk diffusion method; type: functional; conditions: ATCC 26069, 24 h, read-out: IZ; method in brief: as §2
Staphylococcus aureus [13] = assay: Antibacterial activity against Staphylococcus aureus ATCC 25923 at 200 ug/disk after 24 hrs by disk diffusion method; type: functional; conditions: ATCC 25923, 24 h, read-out: IZ; method in brief: as §2
Staphylococcus aureus [14] = assay: Antibacterial activity against Staphylococcus aureus ATCC 25923 at <12.5 ug/disk after 24 hrs by disk diffusion method; type: functional, organism-based; method in brief: as §2
[15] = test system: Staphylococcus epidermidis; assay: Antibacterial activity against Staphylococcus epidermidis ATCC 26069 after 24 hrs by disk diffusion method; type: functional, organism-based; method in brief: as §2
Staphylococcus aureus [16] = assay: Antibacterial activity against Staphylococcus aureus ATCC 25923 at 50 ug/disk after 24 hrs by disk diffusion method; type: functional; conditions: ATCC 25923, 24 h, read-out: IZ; method in brief: as §2
[17] = test system: Staphylococcus epidermidis; assay: Antibacterial activity against Staphylococcus epidermidis ATCC 26069 at <12.5 ug/disk after 24 hrs by disk diffusion method; type: functional, organism-based; method in brief: as §2
Staphylococcus aureus [18] = assay: Antibacterial activity against Staphylococcus aureus ATCC 25923 at 100 ug/disk after 24 hrs by disk diffusion method; type: functional; conditions: ATCC 25923, 24 h, read-out: IZ; method in brief: as §2
Escherichia coli [19] = assay: Antibacterial activity against Escherichia coli ATCC 44752 at 100 ug/disk after 24 hrs by disk diffusion method; type: functional, organism-based; method in brief: as §2
Staphylococcus aureus [20] = assay: Antibacterial activity against Staphylococcus aureus ATCC 25923 after 24 hrs by disk diffusion method; type: functional, organism-based; method in brief: as §2
Candida albicans [21] = assay: Antifungal activity against Candida albicans ATCC 10231 at 50 ug/disk after 24 hrs by disk diffusion method; type: functional; conditions: for zone of inhibition at 50 µg/disc: ATCC 10231, 24 h, read-out: IZ; method in brief: as §2
Candida albicans [22] = assay: Antifungal activity against Candida albicans ATCC 10231 at 25 ug/disk after 24 hrs by disk diffusion method; type: functional; conditions: ATCC 10231, 24 h, read-out: IZ; method in brief: as §1

SMILES | zone of inhibition at 200 µg/disc (Candida albicans [4]) [mm] | zone of inhibition at 50 µg/disc [6] [mm] | inhibition zone (IZ) (Escherichia coli [7]) | zone of inhibition at 100 µg/disc (Candida albicans [8]) [mm] | zone of inhibition at 100 µg/disc [9] [mm] | inhibition zone (IZ) (Escherichia coli [11]) | zone of inhibition at 200 µg/disc [12] [mm] | zone of inhibition at 200 µg/disc (Staphylococcus aureus [13]) [mm] | zone of inhibition at 50 µg/disc (Staphylococcus aureus [16]) [mm] | zone of inhibition at 100 µg/disc (Staphylococcus aureus [18]) [mm] | inhibition zone (IZ) (Escherichia coli [19]) | zone of inhibition at 50 µg/disc (Candida albicans [21]) [mm] | other results
CN[C@H](CC(C)C)C(=O)N[C@H]1C(=O)N[C@@H](CC(N)=O)C(=O)N[C@H]2C(=O)N[C@H]3C(=O)N[C@H](C(=O)N[C@H](C(=O)O)c4cc(O)cc(O)c4-c4cc3ccc4O)[C@H](O)c3ccc(c(Cl)c3)Oc3cc2cc(c3O[C@@H]2O[C@H](CO)[C@@H](O)[C@H](O)[C@H]2O[C@H]2C[C@](C)(N)[C@H](O)[C@H](C)O2)Oc2ccc(cc2Cl)[C@H]1O [VANCOMYCIN] |  |  |  |  |  |  |  |  |  |  |  |  | zone of inhibition at 30 µg/disc (Escherichia coli [1]): 8 mm; zone of inhibition at 30 µg/disc (Staphylococcus aureus [2]): 18 mm; zone of inhibition at 30 µg/disc [3]: 18 mm
CC(=O)C1=C(C)Nc2ccccc2SC1c1ccc(Cl)cc1 (stereo not drawn) | 24 | 17 | inactive | 21 | 17 | inactive | 19 | 15 | 12 | 14 | inactive | 18 | Activity (Candida albicans [5]): Dose-dependent effect; Activity (Candida albicans [10]): inactive; Activity (Staphylococcus aureus [14]): inactive; Activity [15]: Dose-dependent effect; Activity [17]: inactive; Activity (Staphylococcus aureus [20]): Dose-dependent effect
CCOC(=O)C1C(C)=Nc2ccccc2SC1c1ccc(O)cc1 (stereo not drawn) | 30 | 10 | inactive | 24 | 16 | inactive | 20 | 18 | 7 | 15 | inactive | 14 | Activity (Candida albicans [5]): Dose-dependent effect; Activity (Candida albicans [10]): inactive; Activity (Staphylococcus aureus [14]): inactive; Activity [15]: Dose-dependent effect; Activity [17]: inactive; Activity (Staphylococcus aureus [20]): Dose-dependent effect
OC(Cn1cncn1)(Cn1cncn1)c1ccc(F)cc1F [FLUCONAZOLE] |  |  |  |  |  |  |  |  |  |  |  |  | zone of inhibition at 25 µg/disc (Candida albicans [22]): 23 mm
CC(=O)C1=C(C)Nc2ccccc2SC1c1ccc(Cl)cc1Cl (stereo not drawn) | 14 | 7 | inactive | 10 | 8 | inactive | 11 | 10 | 7 | 7 | inactive | 9 | 
COc1ccc(C2Sc3ccccc3NC(C)=C2C(C)=O)cc1 (stereo not drawn) | 11 |  | inactive | 9 | 7 | inactive | 10 | 10 | 6.5 | 7 | inactive | 8 | inhibition zone (IZ) [6]: inactive
CC(=O)C1=C(C)Nc2ccccc2SC1c1ccccc1 (stereo not drawn) | 10 |  | inactive | 7 | 7 | inactive | 10 | 11 | 6.5 | 8 | inactive |  | inhibition zone (IZ) [6]: inactive; inhibition zone (IZ) (Candida albicans [21]): inactive
CC(=O)C1=C(C)Nc2ccccc2SC1c1ccc(C)cc1 (stereo not drawn) | 23 | 7 | inactive | 16 | 7 | inactive | 7 | 10 | 7 | 9 | inactive | 16 | 
